Each block holds one molecule with its values, some of them ahead of it. *1 amine or outer side, *2 acyl side, *3 side chain or, on linkers, in order; H or OH if unused. Where a SMILES comes first, the peptide text is derived from it. Bridges are numbered along the chain shown (N, C = ends). [ ]: non-standard residue; d: D form. The star is where a group is joined. Leu(3R-OH,Nα-propionyl) = CCC(=O)N[C@H](C(=O)*)[C@H](O)C(C)C; X1 = CC(C)[C@@H](O[*:3])[C@H](N[*:1])C(=O)[*:2]; NMeT = CN[C@H](C(=O)O)[C@@H](C)O; dPhLac = O=C(O)[C@H](O)Cc1ccccc1; NMeA = CN[C@@H](C)C(=O)O; NMeDha = C=C(NC)C(=O)O
Columns and labels:
[1] = system: cytosolic PKC activity (NK1R, HEK293 cells); assay: FRET biosensor CytoCKAR, SP-induced cytosolic PKC activity; type: cell-based, human; settings: SP 1 nM
How it was run: (§1)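 HEK293 cells expressed NK1R plus a genetically encoded FRET biosensor targeted to the cytosol, nucleus or plasma membrane (ERK, PKC or cAMP sensors). Ratiometric imaging followed time courses after SP, with the maximal signal set by a positive control. Responses were integrated as area under the curve.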

[2] = system: plasma membrane PKC activity (NK1R, HEK293 cells); assay: FRET biosensor pmCKAR, plasma membrane PKC activity; type: cell-based, human; settings: SP 1 nM
How it was run: as §1

[3] = system: capsaicin-evoked mechanical allodynia; assay: Capsaicin-evoked mechanical allodynia in rat; type: in vivo; settings: intrathecal
[4] = system: cytosolic cAMP (NK1R, HEK293 cells); assay: FRET biosensor CytoEpac2, SP-induced cytosolic cAMP; type: cell-based, human; settings: SP 1 nM
How it was run: as §1

HEK-NK1R cells = assay: Endocytosis of fluorescent Alexa Fluor 568–SP; type: cell-based, human
[5] = system: NK1R endocytosis in HEK293 cells; assay: BRET assay of SP-induced NK1R endocytosis; type: cell-based, human; settings: SP 1 or 10 nM
How it was run: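 NK1R C-terminally fused to RLUC8 was co-expressed in HEK293 cells with Venus-tagged KRAS (plasma membrane marker) or RAB5A (early endosome marker). Receptor proximity to each compartment was tracked as SP-induced BRET over time. Observations were in triplicate, n ≥ 3 experiments.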

[6] = system: cytosolic ERK activity (NK1R, HEK293 cells); assay: FRET biosensor CytoEKAR, SP-induced cytosolic ERK activity; type: cell-based, human; settings: SP 1 nM
How it was run: as §1

[7] = system: SP and CGRP release from dorsal spinal cord; assay: Capsaicin-stimulated neuropeptide release from segments of dorsal spinal cord; settings: segments of mouse dorsal spinal cord, n = 6 experiments
[8] = system: NK1R-positive neurons in lamina I of the dorsal horn; assay: Cell-attached patch clamp recordings of SP-induced firing in spinal cord slices; type: cell-based, rat; settings: for reduction of number of SP-stimulated action potentials: compared to controls; for inhibition of SP-induced firing time of lamina I neurons: slices preincubated with inhibitor, versus vehicle control
How it was run: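 Cell-attached patch clamp recordings were made from second-order lamina I neurons in rat spinal cord slices. SP was applied at 1 μM for 2 min, then washed out. Slices were exposed to test compound for 60 min, washed, and challenged with SP 60 min later. Firing rate was taken as events per 2 min normalized to the 2-min rate, and duration as time to the last action potential. Six to 7 neurons per group.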

[9] = system: NK1R-IR endocytosis in spinal neurons; assay: SP-induced NK1R-IR endocytosis in spinal cord slices; type: cell-based; settings: rat spinal cord slices, SP 1 μM 5 min
[10] = system: pERK in lamina I/II dorsal horn neurons; assay: Capsaicin-stimulated ERK phosphorylation in dorsal horn neurons in vivo; settings: rat, intrathecal inhibitor, intraplantar capsaicin
[11] = system: nuclear ERK activity (NK1R, HEK293 cells); assay: FRET biosensor NucEKAR, SP-induced nuclear ERK activity; type: cell-based, human; settings: for SP stimulation of nuclear ERK: SP 1 nM, HEK293, NucEKAR
How it was run: as §1

[12] = system: formalin nocifensive response; assay: Nocifensive behavior after intraplantar formalin; type: in vivo, mouse; settings: mice, intrathecal endocytosis inhibitors
[13] = system: HEK293 / HEK-NK1R-GFP cells; assay: Uptake and trafficking of tripartite probes; type: cell-based, human; settings: effect of dynamin inhibitor
How it was run: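 HEK293 or HEK-NK1R–GFP cells were incubated with Cy5-labelled cholestanol-conjugated probes, either continuously for 4 hours or as a 30 or 60 min pulse, washed and recovered 4 hours. NK1R-GFP cells received SP to drive receptor endocytosis. Localization to plasma membrane and RAB5A-RFP– or NK1R-GFP–positive endosomes was imaged, with or without dynamin inhibitor.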

motor behavior = settings: mouse, in vivo
[14] = system: contralateral paw withdrawal; settings: mouse, in vivo
lamina I/IIo neurons = assay: EPSC induced by primary afferent stimulation; type: cell-based; settings: n = 11 neurons
[15] = system: plasma membrane cAMP (NK1R, HEK293 cells); assay: FRET biosensor pmEpac2, SP-induced plasma membrane cAMP; type: cell-based, human; settings: SP 1 nM
How it was run: as §1

PKCα = settings: cited from earlier work
[16] = Degradation by membranes prepared from spinal cord; type: in vitro ADME, mouse
[17] = system: capsaicin-induced mechanical allodynia; type: in vivo, mouse; settings: mice, intrathecal injection 3 hours before intraplantar capsaicin
NK1R (HEK-NK1R cells) = NK1R (HEK-NK1R cells) (Homo sapiens, UniProt P25103); assay: SP-stimulated Ca2+ signaling; type: cell-based; settings: 10 nM antagonist
Sequence of NK1R (HEK-NK1R cells) (P25103 whole entry, species assumed): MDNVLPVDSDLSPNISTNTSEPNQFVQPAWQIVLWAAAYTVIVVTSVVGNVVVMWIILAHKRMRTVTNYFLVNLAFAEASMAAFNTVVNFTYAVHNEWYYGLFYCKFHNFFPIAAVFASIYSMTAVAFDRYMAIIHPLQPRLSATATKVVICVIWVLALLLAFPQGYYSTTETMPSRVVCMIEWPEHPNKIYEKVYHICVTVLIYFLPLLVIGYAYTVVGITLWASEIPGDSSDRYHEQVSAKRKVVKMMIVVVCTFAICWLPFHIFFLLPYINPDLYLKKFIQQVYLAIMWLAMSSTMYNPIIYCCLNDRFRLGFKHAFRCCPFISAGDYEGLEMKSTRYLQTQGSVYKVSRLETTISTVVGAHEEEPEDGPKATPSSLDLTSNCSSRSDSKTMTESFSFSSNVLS

[18] = system: NK1R-IR in lamina I neurons; assay: NK1R endocytosis in spinal neurons in vivo after intraplantar capsaicin; settings: rat, intraplantar capsaicin alone (vehicle-treated control 80.7 ± 1.6), 10 min
[19] = system: CFA-induced mechanical hyperalgesia; assay: CFA-induced mechanical hyperalgesia, von Frey; type: in vivo, mouse; settings: mice, intrathecal 36 hours after intraplantar CFA
How it was run: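 Mice received intraplantar CFA; 36 hours later test compound was given intrathecally. Mechanical hyperalgesia was read as von Frey filament withdrawal responses of the CFA-injected paw over the following hours. Groups were compared to control by ANOVA with Dunnett's test.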

[20] = rat spinal cord slices, SP 1 μM 2 min

Molecule: COc1ccc2c(c1)CC[C@@H]1[C@@H]2CC[C@]2(C)[C@@H](NCCCCCCN3C(=O)C=CC3=O)CC[C@@H]12 [U73122]
SP stimulation of cytosolic PKC [1]: prevented activation of cytosolic PKC

withdrawal responses of the contralateral paw [14]: did not affect
Molecule: O=C(N/N=C/c1cc(O)c(O)cc1O)c1cc2ccccc2cc1O [Dy4, Dyngo-4a]
plasma membrane PKC activity [2]: amplified plasma membrane PKC activity | capsaicin-evoked mechanical allodynia in rat [3]: inhibited capsaicin-evoked mechanical allodynia | SP stimulation of cytosolic cAMP [4]: abolished | SP stimulation of cytosolic PKC [1]: abolished | endocytosis of fluorescent Alexa Fluor 568–SP (HEK-NK1R cells): inhibited endocytosis | SP-induced NK1R endocytosis [5]: inhibited NK1R endocytosis | SP activation of cytosolic ERK [6]: did not affect | capsaicin-stimulated release of SP or CGRP [7]: did not affect | initial onset of SP-induced firing [8, 20]: did not affect the initial onset | sustained SP-induced firing (firing rate and firing time) [8, 20]: prevented the sustained response | SP-induced firing rate (events per 2 min, normalized to rate at 2 min) ([8]; rat spinal cord slices, SP 1 μM 2 min, endocytosis inhibitor): 342.1 ± 120.7 events per 2 min | SP-stimulated NK1R-IR endocytosis in spinal neurons [9]: inhibited NK1R endocytosis | capsaicin-stimulated ERK activation in spinal neurons [10]: prevented capsaicin-stimulated ERK activation | SP stimulation of nuclear ERK [11]: abolished | nocifensive response to intraplantar formalin [12]: blunted both the early (noninflammatory) and late (inflammatory) phases | uptake of Chol-conjugated tripartite probes [13]: inhibited uptake | rotarod latency (motor behavior): did not affect | generation of excitatory postsynaptic currents (EPSCs) (lamina I/IIo neurons): did not affect | SP activation of plasma membrane cAMP [15]: did not affect

Molecule: CN(C)CCCn1cc(C2=C(c3c[nH]c4ccccc34)C(=O)NC2=O)c2ccccc21 [GF109203X]
inhibiting PKCα (PKCα): 4 % control | SP stimulation of cytosolic cAMP [4]: prevented SP generation of cytosolic cAMP | reduction of number of SP-stimulated action potentials [8]: 61 ± 15% | inhibition of SP-induced firing time of lamina I neurons [8]: 56.8 ± 8.2%

Molecule: substance P [SP]
degradation by spinal cord membranes [16]: rapidly degraded

withdrawal responses of the contralateral paw [14]: did not affect
Molecule: O=C1NC(=NS(=O)(=O)c2cccc3ccccc23)S/C1=C\c1ccc(Br)cc1 [PS2, Pitstop-2]
plasma membrane PKC activity [2]: amplified plasma membrane PKC activity | SP stimulation of cytosolic cAMP [4]: abolished | SP stimulation of cytosolic PKC [1]: abolished | endocytosis of fluorescent Alexa Fluor 568–SP (HEK-NK1R cells): inhibited endocytosis | SP-induced NK1R endocytosis [5]: inhibited NK1R endocytosis | SP activation of cytosolic ERK [6]: did not affect | capsaicin-stimulated release of SP or CGRP [7]: did not affect | capsaicin-stimulated ERK activation in spinal neurons [10]: prevented capsaicin-stimulated ERK activation | SP stimulation of nuclear ERK [11]: abolished | nocifensive response to intraplantar formalin [12]: blunted both the early (noninflammatory) and late (inflammatory) phases | rotarod latency (motor behavior): did not affect | SP activation of plasma membrane cAMP [15]: did not affect

% inhibition against 1 nM SP, Ca2+ signaling (NK1R (HEK-NK1R cells)): 40.8 ± 8.9%
Molecule: FC(F)(F)c1cc(CO[C@H]2CCCN[C@H]2c2ccccc2)cc(C(F)(F)F)c1 [L-733,060]
capsaicin-evoked mechanical allodynia [17]: antinociceptive only at 1 hour

Molecule: N#CC(=C(/N)Sc1ccccc1N)/C(C#N)=C(/N)Sc1ccccc1N [U0126]
reduction of number of SP-stimulated action potentials [8]: 84 ± 5% | inhibition of SP-induced firing time of lamina I neurons [8]: 67.5 ± 8.3%

Molecule: COc1cc(CNC(=O)CCCC/C=C/C(C)C)ccc1O [capsaicin]
% NK1R-IR within 0.5 μm of plasma membrane [18]: 42.1 ± 5.6%

Molecule: C=C1C(=O)N[C@@H](C)C(=O)N(C)[C@@H](C)C(=O)N[C@@H]([C@H](OC(=O)[C@@H](NC(=O)CC)[C@H](O)C(C)C)C(C)C)C(=O)N(C)[C@@H]([C@@H](C)OC)C(=O)O[C@H](C(C)C)[C@H](NC(C)=O)C(=O)O[C@H](Cc2ccccc2)C(=O)N1C [UBO-QIC] (Ac-[X1][dPhLac][NMeDha]A[NMeA][X1](Leu(3R-OH,Nα-propionyl))[NMeT](Me); ester 1-C)
SP stimulation of cytosolic cAMP [4]: prevented SP generation of cytosolic cAMP | SP stimulation of cytosolic PKC [1]: prevented activation of cytosolic PKC | SP-induced NK1R endocytosis [5]: did not affect NK1R endocytosis | SP stimulation of nuclear ERK [11]: prevented SP activation of nuclear ERK

Molecule: O=C(O)CN(CCOCCOCCN(CC(=O)O)CC(=O)O)CC(=O)O [EGTA]
SP stimulation of cytosolic cAMP [4]: prevented SP generation of cytosolic cAMP | SP stimulation of cytosolic PKC [1]: prevented activation of cytosolic PKC

Molecule: CC(C)Oc1cccc(CC(=O)N2CCC[C@@](CC[N+]34CCC(c5ccccc5)(CC3)CC4)(c3ccc(Cl)c(Cl)c3)C2)c1.[Cl-] [SR140,333]
CFA mechanical hyperalgesia [19]: minor | SP-induced nuclear ERK (endosomal NK1R) 4 hours after pulse ([11]; pulse-incubated 30 min, washed, SP 4 hours later): unable to effectively inhibit persistent NK1R signaling in endosomes
